Experimental data taken from ChEMBL document CHEMBL3608263, “Identification and optimisation of 4,5-dihydrobenzo[1,2-d:3,4-d]bisthiazole and 4,5-dihydrothiazolo[4,5-h]quinazoline series of selective phosphatidylinositol-3 kinase alpha inhibitors” (Bioorg Med Chem Lett, 2015).
≈ marks a conversion by molar mass, not a printed value.

Experiments:
[1] = Volume of distribution at steady state in Sprague-Dawley rat at 1 mg/kg, iv and 3 mg/kg, po; type: ADME, organism-based; conditions: in vivo, read-out: Vdss
Outline: (§1)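 Female Sprague-Dawley rats, conscious, permanently cannulated, with free access to food. Dosed 1.0 mg kg-1 intravenously and 3.0 mg kg-1 orally. Blood levels sampled from 5 minutes to 48 h post dose.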

[2] = tested on: Rattus norvegicus; assay: Dose normalized AUC in Sprague-Dawley rat at 1 mg/kg, iv; type: ADME, organism-based; conditions: in vivo; outline: as §1
[3] = tested on: Rattus norvegicus; assay: Dose normalized AUC in Sprague-Dawley rat at 3 mg/kg, po; type: ADME, organism-based; conditions: in vivo; outline: as §1
[4] = Oral bioavailability in Sprague-Dawley rat at 3 mg/kg; type: ADME, organism-based; conditions: in vivo; outline: as §1
[5] = Permeability across apical to basolateral side in human Caco2 cells; type: ADME, cell-based; conditions: Caco-2, read-out: permeability
[6] = Permeability across basolateral to apical side in human Caco2 cells; type: ADME, cell-based; conditions: Caco-2, read-out: permeability
[7] = Solubility of the compound at pH 6.8 by high throughput equilibrium method; type: physicochemical; conditions: buffer
[8] = Plasma concentration in athymic nude mouse xenografted with Rat1-myr-p110alpha tumor at 50 mg/kg, po measured up to 8 hrs; type: ADME, organism-based
Outline: (§2)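 Female athymic mice bearing subcutaneous Rat1-myr-p110α xenografts were given one oral dose of 50 mg kg-1, as suspension or solution. At set time points, groups of n = 4 were sacrificed. Tumors were flash-frozen, pulverized and analysed by Western blot for Ser473 p-Akt. Compound was quantified in plasma in parallel.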

[9] = tested on: Plasma; assay: Drug uptake in plasma of athymic nude mouse xenografted with Rat1-myr-p110alpha tumor at 50 mg/kg, po measured at 8 hrs; type: ADME, organism-based; conditions: in vivo; outline: as §2
[10] = Plasma concentration in athymic nude mouse xenografted with Rat1-myr-p110alpha tumor at 50 mg/kg, po measured after 16 hrs; type: ADME, organism-based; outline: as §2

SMILES	Vd [1] [L/kg]	AUC/dose [2] [nmol·h/L]	AUC/dose [3] [nmol·h/L]	bioavailability [4] [%]	Papp A→B [5] [×10⁻⁶ cm/s]	Papp B→A [6] [×10⁻⁶ cm/s]	solubility thermodynamic [7] [µM]	further results
Cc1nc(NC(=O)N2CCC[C@H]2C(N)=O)sc1-c1ccnc(C(C)(C)C)n1	1.3	1128	199	18	–	–	–	–
Cc1nc(NC(=O)N2CCC[C@H]2C(N)=O)sc1-c1csc(C(C)(C)C)n1	2	561	70	2	12.3	15.6	–	–
CC(C)(C)c1nc2c(s1)CCc1nc(NC(=O)N3CCC[C@H]3C(N)=O)sc1-2	0.4	4132	1585	39	–	–	65 (≈ 26.4 µg/mL)	–
NC(=O)[C@@H]1CCCN1C(=O)Nc1nc2c(s1)-c1nc(CC3CC3)sc1CC2	–	–	–	–	–	–	55 (≈ 22.2 µg/mL)	–
CC(C)(C)c1nc2c(s1)CCc1nc(NC(=O)N3CCC[C@@]3(C)C(N)=O)sc1-2	–	–	–	–	12.1	15.6	310 (≈ 130 µg/mL)	–
CC(C)(C)c1nc2c(s1)CCc1nc(NC(=O)N3CC[C@@H]4C[C@@]43C(N)=O)sc1-2	–	–	–	–	–	–	351 (≈ 147 µg/mL)	–
C[C@@H]1CCN(C(=O)Nc2nc3c(s2)-c2nc(C(C)(C)C(F)(F)F)sc2CC3)[C@@H]1C(N)=O	–	–	–	–	–	–	14 (≈ 6.63 µg/mL)	concentration at 8 h [8]: > 1000 nM
CN(C)C[C@@H]1CCN(C(=O)Nc2nc3c(s2)-c2nc(C(C)(C)C)sc2CC3)[C@@H]1C(N)=O	24	956	531	56	0.76	6.87	–	–
CC(C)(C)c1ncc2c(n1)-c1sc(NC(=O)N3CCC[C@@]3(C)C(N)=O)nc1CC2	–	–	–	–	3.4	25.5	60 (≈ 24.9 µg/mL)	–
CC(C)(C)c1ncc2c(n1)-c1sc(NC(=O)N3CC[C@@H]4C[C@@]43C(N)=O)nc1CC2	0.6	16472	13599	83	–	–	51 (≈ 21 µg/mL)	Drug uptake [9]: Active; concentration at 16 h [10]: 1000 nM
CN(C)C[C@@]1(C(N)=O)CCCN1C(=O)Nc1nc2c(s1)-c1nc(C(C)(C)C)ncc1CC2	3.2	1444	1116	77	5.2	15.8	> 1000	–
CN(C)[C@@H]1C[C@@H](C(N)=O)N(C(=O)Nc2nc3c(s2)-c2nc(C(C)(C)C)ncc2CC3)C1	–	–	–	–	–	–	500 (≈ 222 µg/mL)	–
Cc1nc(NC(=O)N2CCC[C@H]2C(N)=O)sc1-c1ccnc(C(C)(C)C(F)(F)F)c1 [ALPELISIB]	–	–	–	–	3.8	18.3	–	–

The next lines start with results.

Vd [1] [L/kg]	AUC/dose [2] [nmol·h/L]	AUC/dose [3] [nmol·h/L]	bioavailability [4] [%]	Papp A→B [5] [×10⁻⁶ cm/s]	Papp B→A [6] [×10⁻⁶ cm/s]	solubility thermodynamic [7] [µM]	SMILES	further results
–	–	–	–	–	–	< 4	C[C@H]1CCN(C(=O)Nc2nc3c(s2)-c2nc(C(C)(C)C)sc2CC3)[C@@H]1C(N)=O	–
–	–	–	–	–	–	9 (≈ 3.78 µg/mL)	C[C@@H]1CCN(C(=O)Nc2nc3c(s2)-c2nc(C(C)(C)C)sc2CC3)[C@@H]1C(N)=O	–
–	–	–	–	–	–	125 (≈ 50.1 µg/mL)	CC(C)(C)c1ncc2c(n1)-c1sc(NC(=O)N3CCC[C@H]3C(N)=O)nc1CC2	–
0.5	5241	1874	36	3.4	21.7	71 (≈ 29.4 µg/mL)	C[C@@H]1CCN(C(=O)Nc2nc3c(s2)-c2nc(C(C)(C)C)ncc2CC3)[C@@H]1C(N)=O	–
–	–	–	–	–	–	9 (≈ 4.22 µg/mL)	C[C@@H]1CCN(C(=O)Nc2nc3c(s2)-c2nc(C(C)(C)C(F)(F)F)ncc2CC3)[C@@H]1C(N)=O	–
–	–	–	–	–	–	276 (≈ 126 µg/mL)	CN(C)C[C@@H]1CCN(C(=O)Nc2nc3c(s2)-c2nc(C(C)(C)C)ncc2CC3)[C@@H]1C(N)=O	–
